Assay results from ChEMBL document CHEMBL2390883, “Dissecting the pharmacophore of curcumin. Which structural element is critical for which action?” (J Nat Prod, 2013).
Calls of active or inactive are those of the source. The calls are words filed in the database; no cut-off is given here.

Columns and labels:
[1] = target: T1, Nuclear factor erythroid 2-related factor 2 (Homo sapiens) (UniProt Q16236); test: Activation of Nrf2/ARE-mediated transcription in human SK-N-SH cells after 6 hrs by luciferase reporter gene assay; assay type: cell-based
T1 sequence (whole entry): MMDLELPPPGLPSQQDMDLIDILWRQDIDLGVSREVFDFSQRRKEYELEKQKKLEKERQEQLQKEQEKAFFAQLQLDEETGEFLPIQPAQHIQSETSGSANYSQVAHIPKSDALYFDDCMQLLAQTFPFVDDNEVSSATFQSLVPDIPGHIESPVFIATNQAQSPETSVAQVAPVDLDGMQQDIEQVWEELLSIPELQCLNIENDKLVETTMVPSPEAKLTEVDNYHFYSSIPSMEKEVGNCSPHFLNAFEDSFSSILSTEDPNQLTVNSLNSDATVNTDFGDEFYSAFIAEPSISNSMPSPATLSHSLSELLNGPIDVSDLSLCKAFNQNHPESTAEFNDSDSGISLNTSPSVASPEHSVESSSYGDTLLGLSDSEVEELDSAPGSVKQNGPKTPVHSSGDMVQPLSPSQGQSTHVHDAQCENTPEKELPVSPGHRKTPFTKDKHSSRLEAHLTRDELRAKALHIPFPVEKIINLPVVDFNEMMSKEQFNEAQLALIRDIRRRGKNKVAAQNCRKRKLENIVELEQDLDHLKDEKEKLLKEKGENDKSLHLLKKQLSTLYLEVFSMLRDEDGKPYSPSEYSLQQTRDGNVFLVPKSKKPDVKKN
Summary of the method: (§1)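 SK-N-SH cells were transiently transfected with pGL3-ARE-Luc. After 24 h they were exposed to increasing concentrations of compound for 6 h. Cells were washed in PBS and lysed in Tris-phosphate pH 7.8 buffer with MgCl₂, DTT, Triton X-100 and glycerol, then luciferase activity was read in the supernatant. Output is fold induction over untreated cells; three independent experiments, mean SD, Student's t test.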

Homo sapiens = organism: Homo sapiens; test: (§2) Inhibition of NF-kappaB in human 5.1 cells assessed as inhibition of TNFalpha-induced HIV-1-LTR activation after 6 hrs by luciferase reporter gene assay; assay type: cell-based
Summary of the method: (§3)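 Jurkat-derived 5.1 clone, stably carrying HIV-LTR-driven luciferase and maintained under G418. Cells were preincubated with compound at the indicated doses, then stimulated with TNFα for 6 h (methods give 20 ng/mL, legend 2 ng/mL). Luciferase was read from lysate. Output is % inhibition versus TNFα alone; IC50 from curve fitting.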

[2] = tested on: Human immunodeficiency virus 1; test: Antiviral activity against VSV-G protein pseudotyped human immunodeficiency virus 1 infected in human Jurkat cells assessed as inhibition of HIV-1 replication incubated 30 mins prior to infection measured after 12 hrs by luciferase reporter gene assay; assay type: functional, organism-based
Summary of the method: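 Jurkat cells at 10⁶/mL were pretreated with compounds at increasing doses for 30 min. They were then infected with VSV-G-pseudotyped pNL4-3.Luc.R⁻E⁻ (200 ng p24). Firefly luciferase was read in lysates (Tris-phosphate pH 7.8, Triton X-100) 12 h after infection. Values are % activation versus untreated infected cells (100%), given as mean ± SD of independent experiments; IC₅₀ by curve fitting.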

[3] = as §2; assay type: cell-based; summary of the method: as §3
SK-N-SH = test: Cytotoxicity against human SK-N-SH cells after 6 hrs; assay type: cell-based
HeLa = test: Cytotoxicity against human HeLa cells after 12 hrs; assay type: cell-based
Jurkat [4] = test: Cytotoxicity against human Jurkat cells after 6 hrs; assay type: cell-based
[5] = tested on: Human immunodeficiency virus 1; test: Antiviral activity against VSV-G protein pseudotyped human immunodeficiency virus 1 infected in human Jurkat cells assessed as inhibition of HIV-1 replication incubated 30 mins prior to infection measured after 12 hrs by luciferase reporter gene assay relative to curcumin; assay type: functional
[6] = target: T1, Nuclear factor erythroid 2-related factor 2 (Homo sapiens); test: Activation of Nrf2/ARE-mediated transcription in human SK-N-SH cells at high concentration after 6 hrs by luciferase reporter gene assay; assay type: cell-based; summary of the method: as §1
[7] = target: T1, Nuclear factor erythroid 2-related factor 2 (Homo sapiens); test: Activation of Nrf2/ARE-mediated transcription in human SK-N-SH cells at low concentration after 6 hrs by luciferase reporter gene assay; assay type: cell-based; summary of the method: as §1
[8] = Inhibition of Tat-induced HIV-1-Long terminal repeat transactivation in human Hela Tat-Luc cells after 12 hrs by luciferase reporter gene assay; assay type: cell-based; details: Human immunodeficiency virus 1, HeLa
Summary of the method: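 HeLa cells stably transfected with pLTR-Luc and pcDNA3-Tat were exposed to compound at the indicated doses, or to DRB (50 μM) as reference, for 12 h. Luciferase activity was then measured. Output is % activation relative to untreated cells; four independent experiments, mean SD, Student's t test; IC50 from curve fitting.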

[9] = target: Mitogen-activated protein kinase; ERK1/ERK2 (Homo sapiens) (UniProt P27361+P28482); test: Inhibition of PMA-induced ERK 1/2 phosphorylation in human Jurkat cells after 30 mins by Western blotting analysis; assay type: cell-based
Mitogen-activated protein kinase; ERK1/ERK2 (Homo sapiens), sequence (P27361 whole entry, looked up): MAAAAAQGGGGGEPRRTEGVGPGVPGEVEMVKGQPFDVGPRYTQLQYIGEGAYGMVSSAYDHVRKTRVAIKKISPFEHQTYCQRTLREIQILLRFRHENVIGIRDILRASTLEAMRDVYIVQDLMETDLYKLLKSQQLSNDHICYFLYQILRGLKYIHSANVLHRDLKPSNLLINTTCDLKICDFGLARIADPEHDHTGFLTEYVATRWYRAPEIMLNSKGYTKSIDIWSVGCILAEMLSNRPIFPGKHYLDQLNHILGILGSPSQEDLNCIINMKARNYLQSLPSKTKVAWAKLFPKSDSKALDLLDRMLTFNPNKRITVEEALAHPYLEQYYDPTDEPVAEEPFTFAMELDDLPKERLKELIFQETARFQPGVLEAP
Mitogen-activated protein kinase; ERK1/ERK2 (Homo sapiens), sequence (P28482 whole entry, looked up): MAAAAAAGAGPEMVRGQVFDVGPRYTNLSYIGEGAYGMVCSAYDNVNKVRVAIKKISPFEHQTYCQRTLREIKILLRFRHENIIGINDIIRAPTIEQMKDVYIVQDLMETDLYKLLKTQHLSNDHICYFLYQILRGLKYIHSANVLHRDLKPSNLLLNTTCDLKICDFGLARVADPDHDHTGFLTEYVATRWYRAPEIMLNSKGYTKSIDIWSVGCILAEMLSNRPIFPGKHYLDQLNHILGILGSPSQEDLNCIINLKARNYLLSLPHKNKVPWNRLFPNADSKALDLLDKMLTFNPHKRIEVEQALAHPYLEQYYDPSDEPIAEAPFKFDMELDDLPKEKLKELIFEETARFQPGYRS
Summary of the method: (§4)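 Jurkat cells (10⁶/mL) were preincubated 30 min with compound, then given PMA (50 ng/mL) for 15 min. Protein was extracted in NP-40 lysis buffer with protease and phosphatase inhibitors. 30 μg per lane was run on 10% SDS-PAGE and transferred to nitrocellulose. Blots were probed for phospho- and total ERK1/2, JNK, p65 and IκBα (incl. phospho-Ser32/36), with tubulin as loading control.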

[10] = target: Transcription factor p65 (Homo sapiens) (UniProt Q04206); test: Inhibition of PMA-induced NF-kappaB p65 phosphorylation in human Jurkat cells after 30 mins by Western blotting analysis; assay type: cell-based; summary of the method: as §4
Transcription factor p65 (Homo sapiens), sequence (Q04206 whole entry): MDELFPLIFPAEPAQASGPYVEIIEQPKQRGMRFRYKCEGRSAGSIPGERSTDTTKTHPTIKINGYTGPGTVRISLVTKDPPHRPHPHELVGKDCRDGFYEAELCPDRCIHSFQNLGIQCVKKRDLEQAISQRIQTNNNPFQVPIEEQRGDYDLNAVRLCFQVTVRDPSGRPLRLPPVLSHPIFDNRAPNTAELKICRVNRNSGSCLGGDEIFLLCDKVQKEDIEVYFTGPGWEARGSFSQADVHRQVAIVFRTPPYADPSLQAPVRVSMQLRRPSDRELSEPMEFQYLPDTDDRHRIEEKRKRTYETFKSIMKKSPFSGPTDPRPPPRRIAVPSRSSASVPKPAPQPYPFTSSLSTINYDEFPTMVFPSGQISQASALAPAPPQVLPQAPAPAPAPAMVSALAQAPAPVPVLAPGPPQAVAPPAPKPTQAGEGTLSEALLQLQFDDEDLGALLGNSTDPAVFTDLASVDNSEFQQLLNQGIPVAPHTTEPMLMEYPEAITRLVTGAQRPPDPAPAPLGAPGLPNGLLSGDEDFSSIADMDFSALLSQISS

[11] = target: Mitogen-activated protein kinase 8 (Homo sapiens) (UniProt P45983); test: Inhibition of PMA-induced JNK1 phosphorylation in human Jurkat cells after 30 mins by Western blotting analysis; assay type: cell-based; summary of the method: as §4
Mitogen-activated protein kinase 8 (Homo sapiens), sequence (P45983 whole entry): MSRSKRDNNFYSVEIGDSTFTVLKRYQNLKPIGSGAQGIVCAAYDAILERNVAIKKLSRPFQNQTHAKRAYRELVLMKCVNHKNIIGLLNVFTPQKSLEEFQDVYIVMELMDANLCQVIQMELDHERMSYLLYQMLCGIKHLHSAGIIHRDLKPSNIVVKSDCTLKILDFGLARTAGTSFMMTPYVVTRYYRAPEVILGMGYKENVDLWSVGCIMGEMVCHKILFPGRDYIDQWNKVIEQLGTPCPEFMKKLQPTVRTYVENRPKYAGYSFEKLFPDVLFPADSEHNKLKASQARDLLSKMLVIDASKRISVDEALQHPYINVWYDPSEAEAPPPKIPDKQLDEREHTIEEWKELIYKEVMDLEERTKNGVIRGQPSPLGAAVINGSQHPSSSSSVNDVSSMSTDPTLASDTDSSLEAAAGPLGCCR

Jurkat [12] = test: Inhibition of PMA-induced NF-kappaB activation in human Jurkat cells assessed as inhibition of IkappaBalpha degradation after 30 mins by Western blotting analysis; assay type: cell-based; summary of the method: as §4
Jurkat [13] = test: Inhibition of PMA-induced NF-kappaB activation in human Jurkat cells assessed as inhibition of IkappaBalpha phosphorylation after 30 mins by Western blotting analysis; assay type: cell-based; summary of the method: as §4
[14] = target: Mitogen-activated protein kinase 9 (Homo sapiens) (UniProt P45984); test: Inhibition of PMA-induced JNK2 phosphorylation in human Jurkat cells after 30 mins by Western blotting analysis
Mitogen-activated protein kinase 9 (Homo sapiens), sequence (P45984 whole entry, looked up): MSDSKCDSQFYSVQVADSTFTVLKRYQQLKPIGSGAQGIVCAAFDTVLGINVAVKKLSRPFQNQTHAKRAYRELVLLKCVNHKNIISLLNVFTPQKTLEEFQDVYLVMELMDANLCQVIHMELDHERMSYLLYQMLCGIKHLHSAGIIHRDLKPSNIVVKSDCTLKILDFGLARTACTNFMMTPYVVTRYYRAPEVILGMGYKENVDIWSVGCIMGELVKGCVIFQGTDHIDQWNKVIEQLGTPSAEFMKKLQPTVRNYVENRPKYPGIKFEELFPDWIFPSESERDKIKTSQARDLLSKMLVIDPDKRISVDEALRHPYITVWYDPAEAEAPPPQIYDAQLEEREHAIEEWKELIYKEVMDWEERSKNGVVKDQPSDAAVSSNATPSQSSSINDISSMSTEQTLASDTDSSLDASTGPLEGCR

## COc1cc(/C=C/C(=O)CC(=O)/C=C/c2cc(CC=C(C)C)c(O)c(OC)c2)cc(CC=C(C)C)c1O
[1]
  Activity: inactive
Homo sapiens
  inhibition: inactive

## COc1cc(/C=C/C(=O)/C=C/c2cc(CC=C(C)C)c(O)c(OC)c2)cc(CC=C(C)C)c1O
[1]
  Activity: inactive
Homo sapiens
  inhibition: Active

## COc1cc(/C=C/C(=O)CC(=O)/C=C/c2ccc(O)c(OC)c2)ccc1O [CURCUMIN]
[1]
  Activity: Active
[2]
  Activity: Active
[3]
  IC50: 16.4 µM

## COc1cc(CCC(=O)CC(=O)CCc2ccc(O)c(OC)c2)ccc1O
[1]
  Activity: inactive
Homo sapiens
  inhibition: Active

## COc1cc(CCC(=O)CC(=O)CCc2cc(CCC(C)C)c(O)c(OC)c2)cc(CCC(C)C)c1O
Homo sapiens
  inhibition: Active

## COc1cc(/C=C/C(=O)/C=C/c2ccc(O)c(OC)c2)ccc1O
SK-N-SH
  Activity: Non-toxic
HeLa
  Activity: Non-toxic
Jurkat [4]
  Activity: Non-toxic
[5]
  Ratio: 4
[6]
  Activity: inactive
[7]
  Activity: Active
[2]
  Activity: Active
[8]
  IC50: 4.7 µM
[9]
  inhibition: inactive
[10]
  inhibition: Dose-dependent effect
[11]
  inhibition: Dose-dependent effect
Jurkat [12]
  inhibition: Dose-dependent effect
Jurkat [13]
  inhibition: Dose-dependent effect
[3]
  IC50: 4.92 µM
[14]
  inhibition: Dose-dependent effect
